# Values joined by “and” are separate entries in the source; they are usually repeats but may differ in a detail not shown here. Equal values may be shown once.
# System: Fibroblast
# Assay: Multiplex assay against human fibroblast
# Type: toxicity, cell-based
# In short: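 Per cents of healthy-nucleus cells form the tubulin, mitochondrial-mass and membrane-permeability phenotype values. Live cells were stained at seeding with Hoechst33342, BioTracker Green Microtubule Cytoskeleton Dye, MitoTracker Red and Annexin V Alexa Fluor 680. After compound addition they were imaged on a CQ1 microscope at 37°C and 5% CO2, and CellPathfinder machine-learning gating split them into Hoechst high-intensity objects or normal cells, normal cells into healthy, pyknosed or fragmented nuclei, and pyknosed cells into mitotic or apoptotic.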
# [1] = 12 h, 1 µM, compound concentration 1 uM
# [2] = 12 h, 10 µM, compound concentration 10 uM
# [3] = 24 h, 1 µM, compound concentration 1 uM
# [4] = 24 h, 10 µM, compound concentration 10 uM
# [5] = 48 h, 1 µM, compound concentration 1 uM
# [6] = 48 h, 10 µM, compound concentration 10 uM
smiles,measurement,setting,value
Nc1nccc(-c2ccn3c(N)nccc23)n1,Population Apoptotic (%),[1],13.51% and 18.75%
same,Population Healthy Nuclei (%),[1],61.49% and 82.11%
same,Population Hoechst High Intensity Objects (%),[1],0%
same,Population Membrane Permeable-Phenotype (%),[1],5.05% and 4.47%
same,Population Mitochondria Different-Phenotype (%),[1],4.04% and 6.7%
same,Population Mitotic Cells (%),[1],86.49% and 81.25%
same,Population Normal (%),[1],100%
same,Population Pyknosed Nuclei (%),[1],22.98% and 14.68%
same,Population Tubulin-Different-Phenotype (%),[1],7.07% and 20.11%
same,Total Cell Count,[1],161 and 218
same,Population Apoptotic (%),[2],10.71% and 9.09%
same,Population Fragmented Nuclei (%),[2],8.62% and 3.03%
same,Population Healthy Nuclei (%),[2],75.29% and 82.68%
same,Population Hoechst High Intensity Objects (%),[2],0%
same,Population Membrane Permeable-Phenotype (%),[2],8.4% and 3.14%
same,Population Mitochondria Different-Phenotype (%),[2],6.87% and 7.33%
same,Population Mitotic Cells (%),[2],89.29% and 90.91%
same,Population Normal (%),[2],100%
same,Population Pyknosed Nuclei (%),[2],16.09% and 14.29%
same,Population Tubulin-Different-Phenotype (%),[2],9.16% and 16.75%
same,Total Cell Count,[2],174 and 231
same,Population Apoptotic (%),[3],15.56% and 14.81%
same,Population Fragmented Nuclei (%),[3],8.38% and 5.44%
same,Population Healthy Nuclei (%),[3],68.06% and 83.26%
same,Population Hoechst High Intensity Objects (%),[3],0%
same,Population Membrane Permeable-Phenotype (%),[3],0.77% and 2.51%
same,Population Mitochondria Different-Phenotype (%),[3],2.31% and 2.51%
same,Population Mitotic Cells (%),[3],84.44% and 85.19%
same,Population Normal (%),[3],100%
same,Population Pyknosed Nuclei (%),[3],23.56% and 11.3%
same,Population Tubulin-Different-Phenotype (%),[3],13.08% and 16.58%
same,Total Cell Count,[3],191 and 239
same,Population Apoptotic (%),[4],6.98% and 4.35%
same,Population Fragmented Nuclei (%),[4],9.95% and 3.5%
same,Population Healthy Nuclei (%),[4],69.67% and 87.55%
same,Population Hoechst High Intensity Objects (%),[4],0%
same,Population Membrane Permeable-Phenotype (%),[4],4.76% and 5.33%
same,Population Mitochondria Different-Phenotype (%),[4],5.44% and 2.22%
same,Population Mitotic Cells (%),[4],93.02% and 95.65%
same,Population Normal (%),[4],100%
same,Population Pyknosed Nuclei (%),[4],20.38% and 8.95%
same,Population Tubulin-Different-Phenotype (%),[4],16.33% and 21.33%
same,Total Cell Count,[4],211 and 257
same,Population Apoptotic (%),[5],22.73% and 26.09%
same,Population Fragmented Nuclei (%),[5],8.37% and 5.8%
same,Population Healthy Nuclei (%),[5],81.4% and 83.93%
same,Population Hoechst High Intensity Objects (%),[5],0%
same,Population Membrane Permeable-Phenotype (%),[5],1.14% and 3.72%
same,Population Mitochondria Different-Phenotype (%),[5],9.71% and 2.66%
same,Population Mitotic Cells (%),[5],77.27% and 73.91%
same,Population Normal (%),[5],100%
same,Population Pyknosed Nuclei (%),[5],10.23% and 10.27%
same,Total Cell Count,[5],215 and 224
same,Population Apoptotic (%),[6],23.53% and 19.05%
same,Population Fragmented Nuclei (%),[6],6.48% and 4.4%
same,Population Healthy Nuclei (%),[6],86.64% and 87.2%
same,Population Hoechst High Intensity Objects (%),[6],0%
same,Population Membrane Permeable-Phenotype (%),[6],1.87% and 1.83%
same,Population Mitotic Cells (%),[6],76.47% and 80.95%
same,Population Normal (%),[6],100%
same,Population Pyknosed Nuclei (%),[6],6.88% and 8.4%
same,Total Cell Count,[6],247 and 250
COCCNc1cc(NC(=O)N2CCCc3cc(CN4CCN(C)CC4=O)c(C=O)nc32)ncc1C#N [FGF401],Population Apoptotic (%),[1],10.64% and 13.95%
same,Population Fragmented Nuclei (%),[1],11.5% and 4.82%
same,Population Healthy Nuclei (%),[1],65% and 77.91%
same,Population Hoechst High Intensity Objects (%),[1],0%
same,Population Membrane Permeable-Phenotype (%),[1],3.85% and 1.03%
same,Population Mitochondria Different-Phenotype (%),[1],6.15% and 8.25%
same,Population Mitotic Cells (%),[1],89.36% and 86.05%
same,Population Normal (%),[1],100%
same,Population Pyknosed Nuclei (%),[1],23.5% and 17.27%
same,Population Tubulin-Different-Phenotype (%),[1],13.08% and 10.31%
same,Total Cell Count,[1],200 and 249
same,Population Apoptotic (%),[2],14.63% and 19.35%
same,Population Fragmented Nuclei (%),[2],15.03% and 6.59%
same,Population Healthy Nuclei (%),[2],58.17% and 76.37%
same,Population Hoechst High Intensity Objects (%),[2],0%
same,Population Membrane Permeable-Phenotype (%),[2],3.37% and 5.76%
same,Population Mitochondria Different-Phenotype (%),[2],11.24% and 10.07%
same,Population Mitotic Cells (%),[2],85.37% and 80.65%
same,Population Normal (%),[2],100%
same,Population Pyknosed Nuclei (%),[2],26.8% and 17.03%
same,Population Tubulin-Different-Phenotype (%),[2],22.47% and 25.9%
same,Total Cell Count,[2],153 and 182
same,Population Apoptotic (%),[3],11.11% and 15.38%
same,Population Fragmented Nuclei (%),[3],11.01% and 5.33%
same,Population Healthy Nuclei (%),[3],68.35% and 89.34%
same,Population Hoechst High Intensity Objects (%),[3],0%
same,Population Membrane Permeable-Phenotype (%),[3],7.38% and 0.46%
same,Population Mitochondria Different-Phenotype (%),[3],4.7% and 6.42%
same,Population Mitotic Cells (%),[3],88.89% and 84.62%
same,Population Normal (%),[3],100%
same,Population Tubulin-Different-Phenotype (%),[3],9.4% and 12.84%
same,Total Cell Count,[3],218 and 244
same,Population Apoptotic (%),[4],8.57% and 3.23%
same,Population Fragmented Nuclei (%),[4],12.26% and 4.02%
same,Population Healthy Nuclei (%),[4],65.16% and 80.4%
same,Population Hoechst High Intensity Objects (%),[4],0%
same,Population Membrane Permeable-Phenotype (%),[4],8.91% and 3.75%
same,Population Mitochondria Different-Phenotype (%),[4],6.93% and 8.75%
same,Population Mitotic Cells (%),[4],91.43% and 96.77%
same,Population Normal (%),[4],100%
same,Population Pyknosed Nuclei (%),[4],22.58% and 15.58%
same,Population Tubulin-Different-Phenotype (%),[4],17.82% and 16.88%
same,Total Cell Count,[4],155 and 199
same,Population Fragmented Nuclei (%),[5],9.45% and 6.06%
same,Population Healthy Nuclei (%),[5],81.89% and 88.26%
same,Population Hoechst High Intensity Objects (%),[5],0%
same,Population Membrane Permeable-Phenotype (%),[5],0.48% and 1.29%
same,Population Mitochondria Different-Phenotype (%),[5],12.02% and 2.58%
same,Population Mitotic Cells (%),[5],63.64% and 93.33%
same,Population Normal (%),[5],100%
same,Population Pyknosed Nuclei (%),[5],8.66% and 5.68%
same,Population Tubulin-Different-Phenotype (%),[5],2.88% and 11.59%
same,Total Cell Count,[5],254 and 264
same,Population Apoptotic (%),[6],27.27% and 18.18%
same,Population Fragmented Nuclei (%),[6],9.49% and 6.84%
same,Population Healthy Nuclei (%),[6],83.54% and 87.37%
same,Population Hoechst High Intensity Objects (%),[6],0%
same,Population Membrane Permeable-Phenotype (%),[6],1.52% and 1.81%
same,Population Mitotic Cells (%),[6],72.73% and 81.82%
same,Population Normal (%),[6],100%
same,Population Pyknosed Nuclei (%),[6],6.96% and 5.79%
same,Population Tubulin-Different-Phenotype (%),[6],9.85% and 22.29%
same,Total Cell Count,[6],158 and 190
CC(=O)NCC(=O)N1[C@@H]2CC[C@H]1c1ccc(Nc3ncc(C(F)(F)F)c(NC4CCC4)n3)cc12 [PF-03814735],Population Apoptotic (%),[1],14.81% and 22.73%
same,Population Fragmented Nuclei (%),[1],12.78% and 6.01%
same,Population Healthy Nuclei (%),[1],72.22% and 81.97%
same,Population Hoechst High Intensity Objects (%),[1],0%
same,Population Membrane Permeable-Phenotype (%),[1],4.62% and 4%
same,Population Mitochondria Different-Phenotype (%),[1],7.69% and 10.67%
same,Population Mitotic Cells (%),[1],85.19% and 77.27%
same,Population Normal (%),[1],100%
same,Population Pyknosed Nuclei (%),[1],15% and 12.02%
same,Population Tubulin-Different-Phenotype (%),[1],20% and 22.67%
same,Total Cell Count,[1],180 and 183
same,Population Apoptotic (%),[2],46.51% and 79.49%
same,Population Fragmented Nuclei (%),[2],20.25% and 27.83%
same,Population Healthy Nuclei (%),[2],53.37% and 53.77%
same,Population Hoechst High Intensity Objects (%),[2],0%
same,Population Membrane Permeable-Phenotype (%),[2],25.29% and 34.21%
same,Population Mitochondria Different-Phenotype (%),[2],17.24% and 20.18%
same,Population Mitotic Cells (%),[2],53.49% and 20.51%
same,Population Normal (%),[2],100%
same,Population Pyknosed Nuclei (%),[2],26.38% and 18.4%
same,Population Tubulin-Different-Phenotype (%),[2],36.78% and 78.07%
same,Total Cell Count,[2],163 and 212
same,Population Apoptotic (%),[3],18.18% and 31.25%
same,Population Fragmented Nuclei (%),[3],18.48% and 9.2%
same,Population Healthy Nuclei (%),[3],75.54% and 81.61%
same,Population Hoechst High Intensity Objects (%),[3],0%
same,Population Membrane Permeable-Phenotype (%),[3],9.35% and 5.63%
same,Population Mitochondria Different-Phenotype (%),[3],5.76% and 6.34%
same,Population Mitotic Cells (%),[3],81.82% and 68.75%
same,Population Normal (%),[3],100%
same,Population Pyknosed Nuclei (%),[3],5.98% and 9.2%
same,Population Tubulin-Different-Phenotype (%),[3],17.99% and 28.87%
same,Total Cell Count,[3],184 and 174
same,Population Apoptotic (%),[4],39.13% and 90.32%
same,Population Fragmented Nuclei (%),[4],24.36% and 32.26%
same,Population Healthy Nuclei (%),[4],46.15% and 39.17%
same,Population Hoechst High Intensity Objects (%),[4],0%
same,Population Normal (%),[4],100%
same,Population Pyknosed Nuclei (%),[4],29.49% and 28.57%
same,Population Tubulin-Different-Phenotype (%),[4],31.94% and 67.06%
same,Total Cell Count,[4],156 and 217
same,Population Fragmented Nuclei (%),[5],18.54% and 6.41%
same,Population Healthy Nuclei (%),[5],75.28% and 89.74%
same,Population Hoechst High Intensity Objects (%),[5],0%
same,Population Membrane Permeable-Phenotype (%),[5],1.49% and 7.14%
same,Population Normal (%),[5],100%
same,Population Pyknosed Nuclei (%),[5],6.18% and 3.85%
same,Population Tubulin-Different-Phenotype (%),[5],14.18% and 30.71%
same,Total Cell Count,[5],178 and 156
same,Population Apoptotic (%),[6],36.84% and 83.78%
same,Population Fragmented Nuclei (%),[6],23.6% and 31.34%
same,Population Healthy Nuclei (%),[6],64.6% and 51.61%
same,Population Hoechst High Intensity Objects (%),[6],0%
same,Population Mitochondria Different-Phenotype (%),[6],26.92% and 25%
same,Population Normal (%),[6],100%
same,Population Pyknosed Nuclei (%),[6],11.8% and 17.05%
same,Total Cell Count,[6],161 and 217

# — ChEMBL document CHEMBL5724801, “EUbOPEN Chemogenomics Library - Multiplex” (2024)
